Our source for the IC50 values is ChEMBL document CHEMBL1833814 (Bioorg Med Chem Lett, 2011).

The assay has as its target Fatty acid synthase (Homo sapiens, UniProt P49327). Kind of assay: Inhibition of human FAS assessed as synthesis of long chain fatty acids from malonyl CoA after 60 mins by fluorescence assay. In a few lines: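 FAS enzyme prepared from HeLa cells, in enzyme buffer (20 mM K phosphate, 1 mM EDTA, 1 mM DTT, 5% glycerol, pH 7.4). It was preincubated 60 min at 37 °C with compound (0.1% DMSO), 326 µM NADPH and 60 µM acetyl CoA in 100 mM K phosphate, 1 mM EDTA, 1 mM DTT, pH 7.0. The reaction was started with 200 µM malonyl CoA. NADPH consumption was read at 340 nm over 10 min, and the slope (Vmax) was taken.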

The term IC50 denotes the concentration at which inhibition is half-maximal.

Fatty acid synthase, sequence (P49327 whole entry): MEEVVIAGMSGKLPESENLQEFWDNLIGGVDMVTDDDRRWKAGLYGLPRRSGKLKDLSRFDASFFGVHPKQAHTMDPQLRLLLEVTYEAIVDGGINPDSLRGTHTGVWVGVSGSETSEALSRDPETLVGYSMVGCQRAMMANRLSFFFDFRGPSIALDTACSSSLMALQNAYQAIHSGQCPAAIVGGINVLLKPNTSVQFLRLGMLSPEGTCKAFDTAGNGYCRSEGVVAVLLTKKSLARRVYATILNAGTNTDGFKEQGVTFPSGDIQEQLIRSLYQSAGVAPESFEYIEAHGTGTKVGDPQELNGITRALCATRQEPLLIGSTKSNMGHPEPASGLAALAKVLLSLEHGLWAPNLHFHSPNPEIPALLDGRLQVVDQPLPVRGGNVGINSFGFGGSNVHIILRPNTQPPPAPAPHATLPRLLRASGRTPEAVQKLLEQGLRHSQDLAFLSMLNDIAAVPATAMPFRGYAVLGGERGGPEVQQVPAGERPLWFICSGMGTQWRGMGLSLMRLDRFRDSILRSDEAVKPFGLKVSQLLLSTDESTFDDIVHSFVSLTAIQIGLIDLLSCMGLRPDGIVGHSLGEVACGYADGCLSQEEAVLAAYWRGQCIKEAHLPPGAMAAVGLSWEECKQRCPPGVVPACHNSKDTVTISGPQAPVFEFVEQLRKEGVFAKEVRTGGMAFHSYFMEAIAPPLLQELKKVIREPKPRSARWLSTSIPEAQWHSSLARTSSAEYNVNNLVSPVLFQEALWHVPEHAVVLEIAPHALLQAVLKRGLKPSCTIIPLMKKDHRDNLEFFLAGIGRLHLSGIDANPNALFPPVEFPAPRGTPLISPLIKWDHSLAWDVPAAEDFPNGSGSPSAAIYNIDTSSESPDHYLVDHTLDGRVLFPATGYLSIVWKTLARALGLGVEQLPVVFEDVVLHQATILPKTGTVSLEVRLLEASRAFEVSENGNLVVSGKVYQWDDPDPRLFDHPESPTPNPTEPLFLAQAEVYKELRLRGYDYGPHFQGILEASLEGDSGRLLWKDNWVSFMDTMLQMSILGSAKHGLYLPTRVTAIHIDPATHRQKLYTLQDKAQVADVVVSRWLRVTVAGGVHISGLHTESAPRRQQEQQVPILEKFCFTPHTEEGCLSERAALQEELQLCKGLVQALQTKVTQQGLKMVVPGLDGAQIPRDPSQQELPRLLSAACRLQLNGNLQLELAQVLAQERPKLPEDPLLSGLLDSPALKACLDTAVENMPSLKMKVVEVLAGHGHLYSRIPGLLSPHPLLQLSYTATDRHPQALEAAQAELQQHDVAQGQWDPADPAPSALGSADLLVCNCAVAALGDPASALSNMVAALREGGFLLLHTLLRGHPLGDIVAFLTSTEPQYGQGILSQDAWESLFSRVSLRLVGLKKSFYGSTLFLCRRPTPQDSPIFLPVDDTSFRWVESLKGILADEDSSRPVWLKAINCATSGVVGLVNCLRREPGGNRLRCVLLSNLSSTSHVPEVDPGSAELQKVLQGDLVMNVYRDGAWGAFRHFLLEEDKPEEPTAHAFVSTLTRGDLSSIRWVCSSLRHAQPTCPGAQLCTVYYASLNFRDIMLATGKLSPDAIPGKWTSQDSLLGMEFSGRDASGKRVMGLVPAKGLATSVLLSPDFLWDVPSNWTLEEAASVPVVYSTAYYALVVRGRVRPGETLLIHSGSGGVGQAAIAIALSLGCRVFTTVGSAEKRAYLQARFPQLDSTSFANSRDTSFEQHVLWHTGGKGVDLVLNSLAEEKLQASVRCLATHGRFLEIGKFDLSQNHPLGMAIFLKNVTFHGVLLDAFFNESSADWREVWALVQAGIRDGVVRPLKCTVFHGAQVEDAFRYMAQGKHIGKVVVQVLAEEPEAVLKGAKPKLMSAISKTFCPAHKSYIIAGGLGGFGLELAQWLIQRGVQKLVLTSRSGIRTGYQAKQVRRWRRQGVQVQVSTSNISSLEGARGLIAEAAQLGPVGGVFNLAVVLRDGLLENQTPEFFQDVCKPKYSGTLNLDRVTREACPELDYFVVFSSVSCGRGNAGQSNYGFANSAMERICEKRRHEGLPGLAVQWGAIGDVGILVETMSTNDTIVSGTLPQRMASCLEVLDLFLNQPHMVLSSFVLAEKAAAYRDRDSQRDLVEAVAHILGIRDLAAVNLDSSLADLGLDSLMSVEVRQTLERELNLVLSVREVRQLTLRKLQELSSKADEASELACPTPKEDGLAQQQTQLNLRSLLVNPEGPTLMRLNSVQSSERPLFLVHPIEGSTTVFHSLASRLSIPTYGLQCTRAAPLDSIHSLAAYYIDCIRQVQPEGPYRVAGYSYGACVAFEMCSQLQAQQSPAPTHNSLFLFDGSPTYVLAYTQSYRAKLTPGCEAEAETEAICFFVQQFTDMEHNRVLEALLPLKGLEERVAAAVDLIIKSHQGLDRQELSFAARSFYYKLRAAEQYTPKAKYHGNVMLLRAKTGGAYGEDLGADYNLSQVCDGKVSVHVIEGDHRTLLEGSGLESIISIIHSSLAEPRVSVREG

As to `COCC(=O)N[C@H]1CC[C@@H](C(=O)N(C)c2ccc(-c3nc4ccccc4o3)cc2)C1`, the IC50 was found to be 910 nM.

With `CN(C)CCCCCC(=O)N[C@H]1CC[C@@H](C(=O)N(C)c2ccc(-c3ccccc3)cc2)C1`, the IC50 came out at 2000 nM.

On to `CC(C)C(=O)N[C@H]1CC[C@@H](C(=O)N(C)c2ccc(-c3ccccc3)cc2)C1`, for which the IC50 is 420 nM.

`CCC(=O)N[C@H]1CC[C@@H](C(=O)N(C)c2ccc(-c3ccccc3)cc2)C1`: the IC50 was found to be 300 nM.

`CC(=O)N[C@H]1CC[C@@H](C(=O)N(C)c2ccc(-c3nc4ccccc4o3)cc2)C1`: the IC50 came to 200 nM.

For `CCC(=O)N[C@@H]1CC[C@H](C(=O)N(C)c2ccc(-c3nc4ccccc4o3)cc2)C1` [BI 99990], the IC50 was > 3000 nM.

For `CCNC(=O)N[C@H]1CC[C@@H](C(=O)N(C)c2ccc(-c3nc4ccccc4n3C)cc2)C1`, the IC50 was 1400 nM.

As for `CC(=O)N[C@@H]1CC[C@H](C(=O)N(C)c2ccc(-c3ccccc3)cc2)C1`, the 50% inhibitory concentration (IC50) was > 10000 nM.

On to `C/C=C/C/C=C/CCC(=O)[C@H]1O[C@H]1C(N)=O` [CERULENIN], for which the IC50 turned out to be 5800 nM.

Regarding `CN(C)CCCCCC(=O)N[C@H]1CC[C@@H](C(=O)N(C)c2ccc(-c3nc4ccccc4o3)cc2)C1`, the IC50 stood at 580 nM.

On to `CC(=O)N[C@H]1CC[C@@H](C(=O)N(C)c2ccc(-c3nc4ccccc4[nH]3)cc2)C1`, for which the IC50 is 1300 nM.

With `CC(C)C(=O)N[C@H]1CC[C@@H](C(=O)N(C)c2ccc(-c3nc4ccccc4[nH]3)cc2)C1`, the IC50 stood at 1500 nM.

For `CCCC(=O)N[C@H]1CC[C@@H](C(=O)N(C)c2ccc(-c3nc4ccccc4o3)cc2)C1`, the half-maximal inhibitory concentration (IC50) was found to be 420 nM.
